{"data": "Results pooled from the literature", "target": "Mitogen-activated protein kinase 13 (MAPK13, Homo sapiens, UniProt O15264)", "One construct used (O15264 1-365)": "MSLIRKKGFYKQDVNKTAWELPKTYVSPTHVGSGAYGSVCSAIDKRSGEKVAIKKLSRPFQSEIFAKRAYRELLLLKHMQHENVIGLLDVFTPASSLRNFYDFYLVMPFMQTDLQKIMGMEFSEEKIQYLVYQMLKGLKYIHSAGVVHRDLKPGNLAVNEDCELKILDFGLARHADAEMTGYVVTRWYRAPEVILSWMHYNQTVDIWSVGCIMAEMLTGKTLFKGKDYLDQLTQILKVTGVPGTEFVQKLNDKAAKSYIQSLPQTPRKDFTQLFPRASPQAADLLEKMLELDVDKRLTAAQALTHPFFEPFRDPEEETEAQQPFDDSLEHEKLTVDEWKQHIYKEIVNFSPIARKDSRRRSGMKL", "note": "Compare with care: the assays were run in different laboratories."}
{"SMILES": "COc1cc(Cl)c(C(=O)N[C@@H](CN[C@H]2CC[C@@H](N)CC2)Cc2ccc(C#N)cc2)cc1-c1ccc(CN[C@H](C)c2ccc(C)cc2)o1", "read-out": "enzyme activity", "mode": "inhibitor", "concentration": "1 µM", "endpoint": "remaining activity", "result": "101%"}
{"SMILES": "O=C1NC(=O)c2cc(Nc3ccc(F)cc3)c(Nc3ccc(F)cc3)cc21", "read-out": "cell-free assay", "concentration": "0.5 µM", "endpoint": "remaining signal", "result": "99.4%"}
{"SMILES": "CCC(=O)N[C@@H]1CC[C@H](C(=O)N(C)c2ccc(-c3nc4ccccc4o3)cc2)C1", "read-out": "cell-free assay", "technique": "competition with immobilised ligand", "concentration": "1 µM", "endpoint": "remaining binding", "result": "100%"}
{"SMILES": "CCN(CC)CCNC(=O)c1c(C)[nH]c(/C=C2\\C(=O)Nc3ccc(F)cc32)c1C", "read-out": "enzyme activity", "mode": "inhibitor", "concentration": "0.3 µM", "endpoint": "inhibition", "result": "-17%"}
{"SMILES": "N#CCCc1ccc2c(c1)-c1[nH]c3ccc([N+](=O)[O-])cc3c1CC(=O)N2", "read-out": "cell-free assay", "concentration": "0.5 µM", "endpoint": "remaining signal", "result": "98.2%"}
{"SMILES": "CC1(C)NC(=O)c2[nH]c3c(Cl)c(Cl)ccc3c2C1C#N (stereo not drawn)", "read-out": "thermal stability", "technique": "DSF", "concentration": "10 µM", "endpoint": "ΔTm", "result": "0.9 °C"}
{"SMILES": "O=C(NCc1ncc(C(F)(F)F)cc1Cl)c1ccc2c(c1)C1(CCS(=O)(=O)CC1)[C@H](C1CC1)N2S(=O)(=O)c1ccc(F)cc1", "read-out": "cell-free assay", "technique": "competition with immobilised ligand", "concentration": "1 µM", "endpoint": "remaining binding", "result": "99%"}
{"SMILES": "Cc1ccc(C(=O)Nc2ccc(CN3CCN(C)CC3)c(C(F)(F)F)c2)cc1C#Cc1cnc2cccnn12", "read-out": "enzyme activity", "mode": "inhibitor", "concentration": "23.5 nM", "endpoint": "remaining activity", "result": "93%"}
{"SMILES": "CN(C)C1CCN(CC#Cc2nn(C3CCCC3)c3nc(NCc4ccccc4)ncc23)C1 (stereo not drawn)", "read-out": "enzyme activity", "mode": "inhibitor", "technique": "FRET", "concentration": "1 µM", "endpoint": "inhibition", "result": "0%"}
{"SMILES": "CC(C)(C)c1nc2c(s1)c1nc(N)ncc1c1ccc(NS(=O)(=O)c3c(F)cccc3F)c(F)c12", "read-out": "enzyme activity", "mode": "inhibitor", "technique": "radiometric", "concentration": "1 µM", "endpoint": "remaining activity", "result": "91%"}
{"SMILES": "COc1cc(Nc2cnc(C#N)c(O[C@H](C)CN(C)C)n2)ncc1-c1cnn(C)c1", "read-out": "enzyme activity", "mode": "inhibitor", "technique": "radiometric", "concentration": "1 µM", "endpoint": "remaining activity", "result": "87%"}
{"SMILES": "Cc1cc(NC(=O)c2cccc3cc(-c4cccc5[nH]nc(N)c45)ccc23)ccc1F", "read-out": "enzyme activity", "mode": "inhibitor", "concentration": "0.1 µM", "endpoint": "activity vs control", "result": "101%"}
{"SMILES": "CC(C)(C)C(=O)c1sc(NC2CCCCC2)nc1N", "read-out": "enzyme activity", "mode": "inhibitor", "concentration": "10 µM", "endpoint": "remaining activity", "result": "102%"}
{"SMILES": "O=C(Nc1cnn(-c2csc(C(=O)NC3COC3)c2)c1)Nc1ccccc1Cl", "read-out": "enzyme activity", "mode": "inhibitor", "concentration": "5 µM", "endpoint": "remaining activity", "result": "122%"}
{"SMILES": "Cn1c2c(c3ccc(Cl)c(Cl)c31)C(C#N)C1(CCN(C(=O)OC(C)(C)C)CC1)NC2=O (racemic)", "read-out": "thermal stability", "technique": "DSF", "concentration": "10 µM", "endpoint": "ΔTm", "result": "-0.1 °C"}
{"SMILES": "CNC(=O)Nc1ccc2c(c1)[C@@]1(CC2)OC(=O)N(CC(=O)N(Cc2ccc(F)cc2)[C@@H](C)C(F)(F)F)C1=O", "read-out": "cell-free assay", "technique": "competition with immobilised ligand", "concentration": "1 µM", "endpoint": "remaining binding", "result": "97%"}
{"SMILES": "CN1CC(Oc2cnc(C#N)cc2-c2ccn3nc(NC(=O)C4CC4)cc3c2)C1", "read-out": "enzyme activity", "mode": "inhibitor", "concentration": "1 µM", "endpoint": "inhibition", "result": "-1%"}
{"SMILES": "CCCOc1ccc(OC)c(F)c1C(=O)c1ccc(C(=O)N[C@@H]2CNC[C@H]2NC(=O)c2ccc3[nH]ncc3c2)cc1", "read-out": "enzyme activity", "mode": "inhibitor", "concentration": "10 µM", "endpoint": "remaining activity", "result": "93%"}
{"SMILES": "CCOc1cc(-c2nncn2C)ccc1Nc1ncc2cc(C)nc(NCC(C)(C)C)c2n1", "read-out": "enzyme activity", "mode": "inhibitor", "technique": "FRET", "concentration": "1 µM", "endpoint": "inhibition", "result": "< 15%"}
{"SMILES": "Oc1cccc(-c2nc(N3CCOCC3)c3oc4ncccc4c3n2)c1", "read-out": "enzyme activity", "mode": "inhibitor", "concentration": "10 µM", "endpoint": "remaining activity", "result": "84%"}
{"SMILES": "CNC(=O)c1cc(Oc2ccc(NC(=O)Nc3ccc(Cl)c(C(F)(F)F)c3)cc2)ccn1", "read-out": "enzyme activity", "mode": "inhibitor", "concentration": "10 µM", "endpoint": "inhibition", "result": "56%"}
{"SMILES": "N#Cc1ccc(Nc2ccc3[nH]c(=O)[nH]c3c2)c(Cl)c1", "read-out": "cell-free assay", "technique": "competition with immobilised ligand", "concentration": "1 µM", "endpoint": "remaining binding", "result": "100%"}
{"SMILES": "O=C(Nc1cnn(-c2csc(C(=O)NC3COC3)c2)c1)Nc1c(F)cccc1Cl", "read-out": "enzyme activity", "mode": "inhibitor", "concentration": "5 µM", "endpoint": "remaining activity", "result": "98.4%"}
{"SMILES": "CCCS(=O)(=O)Nc1ccc(F)c(C(=O)c2c[nH]c3ncc(-c4ccc(Cl)cc4)cc23)c1F", "read-out": "enzyme activity", "mode": "inhibitor", "concentration": "1 µM", "endpoint": "inhibition", "result": "< 10%"}
{"SMILES": "Cn1c2c(c3ccc(Cl)c(Cl)c31)C(C#N)C1(CCCC1)NC2=O (stereo not drawn)", "read-out": "thermal stability", "technique": "DSF", "concentration": "10 µM", "endpoint": "ΔTm", "result": "-0.1 °C"}
{"SMILES": "Cc1cnc(NC2CCOCC2)nc1-n1cnc(C(=O)NC(CN)c2cc(F)cc(Cl)c2)c1 (stereo not drawn)", "read-out": "enzyme activity", "mode": "inhibitor", "technique": "radiometric", "concentration": "1 µM", "endpoint": "remaining activity", "result": "28%"}
{"SMILES": "O=C(Nc1ccc(Oc2ccc(F)cc2)cc1)N1CCc2ncccc2[C@H]1c1ccc(F)cc1", "read-out": "cell-free assay", "technique": "competition with immobilised ligand", "concentration": "1 µM", "endpoint": "remaining binding", "result": "96%"}
{"SMILES": "COc1cc2c(Nc3ccc(Br)cc3F)ncnc2cc1OCC1CCN(C)CC1", "read-out": "cell-free assay", "concentration": "0.5 µM", "endpoint": "remaining signal", "result": "95.5%"}
{"SMILES": "CN1CCC2(CC1)NC(=O)c1c(c3ccc(Cl)c(Cl)c3n1C)C2C#N (racemic)", "read-out": "thermal stability", "technique": "DSF", "concentration": "10 µM", "endpoint": "ΔTm", "result": "0.4 °C"}
{"SMILES": "Cc1nc(C2CCN(C(=O)c3ccc(OC(F)(F)F)cc3N)CC2)c2ncc(N3CCN(C)CC3)cc2n1", "read-out": "cell-free assay", "technique": "competition with immobilised ligand", "concentration": "1 µM", "endpoint": "remaining binding", "result": "100%"}
{"SMILES": "COc1cc(-c2cc(-c3ccc(N4CCNCC4)cc3)cnc2C)cc(OC)c1OC", "read-out": "enzyme activity", "mode": "inhibitor", "concentration": "1 µM", "endpoint": "inhibition", "result": "1%"}
{"SMILES": "CNC(=O)c1ccc(Nc2ncc(C(F)(F)F)c(NCc3nccnc3N(C)S(C)(=O)=O)n2)cc1", "read-out": "cell-free assay", "technique": "competition with immobilised ligand", "concentration": "0.1 µM", "endpoint": "remaining binding", "result": "91%"}
{"SMILES": "COc1cc2ncnc(Nc3ccc(Oc4ccccc4)c(C)c3C)c2cc1OC", "read-out": "enzyme activity", "mode": "inhibitor", "concentration": "1 µM", "endpoint": "inhibition", "result": "2%"}
{"SMILES": "Cc1nc(Cc2cccc(C(F)(F)F)c2)sc1-c1ccc(C(N)=O)nc1", "read-out": "cell-free assay", "technique": "competition with immobilised ligand", "concentration": "1 µM", "endpoint": "remaining binding", "result": "99%"}
{"SMILES": "Cc1ccc(Nc2nccc(N(C)c3ccc4c(C)n(C)nc4c3)n2)cc1S(N)(=O)=O", "read-out": "enzyme activity", "mode": "inhibitor", "concentration": "10 µM", "endpoint": "inhibition", "result": "0%"}
{"SMILES": "Cn1c2c(c3ccc(Cl)c(Cl)c31)C(C#N)C1(CCOCC1)NC2=O (stereo not drawn)", "read-out": "thermal stability", "technique": "DSF", "concentration": "10 µM", "endpoint": "ΔTm", "result": "0.4 °C"}
